We go through five compounds from ChEMBL document CHEMBL1141273, “Epicoccins A-D, epipolythiodioxopiperazines from a Cordyceps-colonizing isolate of Epicoccum nigrum” (2007).

Calls of active or inactive are those of the source. The calls are words filed in the database; no cut-off is given here.

The test system of assay [1] is Enterococcus faecalis. Kind of assay: Antimicrobial activity against Enterococcus faecalis ATCC 19433 at 100 ug/disk after 24 hrs. The format is functional, organism-based. In outline: (§1)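 Bacteria grown on Mueller-Hinton agar. Paper disks (6 mm) bearing 100 µg compound placed on the agar. Plates incubated at 37 °C for 24 h and examined for a zone of inhibition.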

Assay [2] deals with Streptococcus mutans. Kind of assay: Antimicrobial activity against Streptococcus mutans ATCC 25175 at 100 ug/disk after 24 hrs. Type of assay: functional, organism-based. The essentials:
as §1

Assay [3] deals with Geotrichum candidum. In words: Antifungal activity against Geotrichum candidum AS2.498 at 100 ug/disk after 24 hrs. Type of assay: functional, organism-based.
Assay [4] has as its system Candida albicans. Kind of assay: Antifungal activity against Candida albicans ATCC 10231 at 100 ug/disk after 24 hrs. Type of assay: functional, organism-based.
Assay [5] relates to Micrococcus luteus. In words: Antimicrobial activity against Sarcina lutea CMCC B28001 at 100 ug/disk after 24 hrs. The format is functional, organism-based. The essentials:
as §1

For assay [6], the system named is Staphylococcus aureus. In words: Antimicrobial activity against Staphylococcus aureus ATCC 6538 at 100 ug/disk after 24 hrs. The format is functional, organism-based. In outline: as §1
The subject of assay [7] is Bacillus subtilis. In words: Antimicrobial activity against Bacillus subtilis ATCC 6633 at 100 ug/disk after 24 hrs. The following applies: for zone of inhibition at 100 µg/disc: ATCC 6633, 24 h, read-out: IZ.
Assay [8] relates to Aspergillus fumigatus. Kind of assay: Antifungal activity against Aspergillus fumigatus ATCC 10894 at 100 ug/disk after 24 hrs. The format is functional, organism-based.

In the case of `O=C1C[C@@H]2S[C@@]34C[C@@H]1[C@@H]([C@H]2O)N3C(=O)[C@@]12C[C@H]3C(=O)C[C@H](S1)[C@H](O)[C@H]3N2C4=O`, the result in assay [1], in assay [2], in assay [3], in assay [4], in assay [5] and in assay [6] was inactive. For the same compound, the result in assay [7] and in assay [8] was inactive.
For `O=C(O)c1cn(C2CC2)c2cc(N3CCNCC3)c(F)cc2c1=O` [CIPROFLOXACIN], the zone of inhibition at 100 µg/disc in assay [7] was found to be 28 mm.
With `O=C1C[C@@H]2SS[C@@]34C[C@@H]1[C@@H]([C@H]2O)N3C(=O)[C@@]12C[C@H]3C(=O)C[C@H](SS1)[C@H](O)[C@H]3N2C4=O`, the result in assay [1], in assay [2], in assay [3], in assay [4], in assay [5] and in assay [6] was inactive. The result in assay [7] and in assay [8] was inactive.
In the case of `O=C1C[C@@H]2SS[C@@]34C[C@@H]1[C@@H]([C@H]2O)N3C(=O)[C@@]12C[C@H]3C(=O)[C@H](S1)[C@H](O)[C@H](O)[C@H]3N2C4=O`, the result in assay [1], in assay [2], in assay [3], in assay [4], in assay [5] and in assay [6] was inactive. In addition, the outcome in assay [7] and in assay [8] was inactive.
Regarding `O=C1C[C@H]2SS[C@@]34C[C@@H]1[C@@H]([C@H]2O)N3C(=O)[C@@]12C[C@H]3C(=O)C[C@@H](S1)[C@H](O)[C@H]3N2C4=O` [EPICOCCIN A], the result in assay [1], in assay [2], in assay [3], in assay [4], in assay [5] and in assay [6] was inactive. Besides, in assay [8], the outcome was inactive. The zone of inhibition at 100 µg/disc in assay [7] was 12 mm.
